Converted amounts (≈) assume the structure as drawn.
Tests used:
HUVEC [1] = assay: Inhibitory concentration against human umbilical vein endothelial cells(HUVEC) growth; format: functional, cell-based
Outline: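 Human umbilical vein endothelial cell (HUVEC) proliferation assay; IC50 derived by nonlinear regression.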

[2] = Inhibitory concentration for cytotoxic activity against U87 cell line; format: functional, cell-based, U-87MG ATCC; conditions: Homo sapiens, U-87 MG
Outline: (§1)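 […] cytotoxicity measured by MTT assay on B16, Vero, U87 and SiHa cells, run alongside HUVEC for selectivity comparison.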

B16 = assay: Inhibitory concentration for cytotoxic activity against B16 cell line; format: functional, cell-based; conditions: Mus musculus; outline: as §1
HUVEC [3] = assay: Percentage tube formation inhibition against human umbilical vein endothelial cells(HUVEC) at a concentration of 10 ug/mL; format: functional
Outline: (§2)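 HUVEC tube formation with test agent at 10, 5 or 2.5 µg/mL; total tube length per field quantified by image analysis and expressed as a percentage of the untreated control.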

HUVEC [4] = assay: Percentage tube formation inhibition against human umbilical vein endothelial cells(HUVEC) at a concentration of 5 ug/mL; format: functional; outline: as §2
Vero = assay: Inhibitory concentration for cytotoxic activity against Vero cell line; format: functional, cell-based; conditions: Chlorocebus sabaeus; outline: as §1
SiHa = assay: Inhibitory concentration for cytotoxic activity against SiHa cell line; format: functional, cell-based; conditions: Homo sapiens; outline: as §1
HUVEC [5] = assay: Percentage tube formation inhibition against human umbilical vein endothelial cells(HUVEC) at a concentration of 2.5 ug/mL; format: functional; outline: as §2

Structure (SMILES)	IC50 (HUVEC [1])	IC50 [2]	IC50 (B16)	inhibition at 10 µg/mL (HUVEC [3])	inhibition at 5 µg/mL (HUVEC [4])	IC50 (Vero)	IC50 (SiHa)	inhibition at 2.5 µg/mL (HUVEC [5])
COc1cc(/C=C/C(=O)c2cccc(NC(=O)c3ccccc3)c2)ccc1O	0.37 µg/mL (≈ 0.991 µM)	8.82 µg/mL (≈ 23.6 µM)	0.82 µg/mL (≈ 2.2 µM)	69%	48%	3.47 µg/mL (≈ 9.29 µM)	4.57 µg/mL (≈ 12.2 µM)	–
COC(=O)C(=O)Nc1cccc(C(=O)/C=C/c2ccc(O)c(OC)c2)c1	1.5 µg/mL (≈ 4.22 µM)	12.2 µg/mL (≈ 34.4 µM)	4.41 µg/mL (≈ 12.4 µM)	43%	20%	3.55 µg/mL (≈ 9.99 µM)	7.71 µg/mL (≈ 21.7 µM)	–
COc1cc(/C=C/C(=O)c2cccc(NC(=O)C(C)C)c2)ccc1O	1.44 µg/mL (≈ 4.24 µM)	8.31 µg/mL (≈ 24.5 µM)	1.09 µg/mL (≈ 3.21 µM)	56%	51%	3.47 µg/mL (≈ 10.2 µM)	5.96 µg/mL (≈ 17.6 µM)	11%
COc1cc(/C=C/C(=O)c2cccc(NC(=O)c3cccs3)c2)ccc1O	0.38 µg/mL (≈ 1 µM)	14.7 µg/mL (≈ 38.7 µM)	6.93 µg/mL (≈ 18.3 µM)	90%	80%	3.98 µg/mL (≈ 10.5 µM)	6.57 µg/mL (≈ 17.3 µM)	71%
COc1cc(/C=C/C(=O)CC(=O)/C=C/c2ccc(O)c(OC)c2)ccc1O [CURCUMIN]	10.8 µg/mL (≈ 29.4 µM)	–	–	–	–	–	–	–
COc1cc(/C=C/C(=O)c2cccc(NC(C)=O)c2)ccc1O	7.06 µg/mL (≈ 22.7 µM)	> 50 µg/mL	3.62 µg/mL (≈ 11.6 µM)	32%	15%	14.5 µg/mL (≈ 46.5 µM)	15.8 µg/mL (≈ 50.6 µM)	–
COc1cc(/C=C/C(=O)c2cccc(NC(=O)c3ccc(Cl)cc3)c2)ccc1O	0.76 µg/mL (≈ 1.86 µM)	> 50 µg/mL	0.59 µg/mL (≈ 1.45 µM)	66%	42%	3.82 µg/mL (≈ 9.37 µM)	2.3 µg/mL (≈ 5.64 µM)	–
COc1cc(/C=C/C(=O)c2cccc(NC(=O)c3c(Cl)cccc3Cl)c2)ccc1O	0.46 µg/mL (≈ 1.04 µM)	17.8 µg/mL (≈ 40.3 µM)	1.58 µg/mL (≈ 3.57 µM)	99%	88%	2.48 µg/mL (≈ 5.61 µM)	3.56 µg/mL (≈ 8.05 µM)	53%
COc1cc(/C=C/C(=O)c2cccc(NC(=O)c3ccco3)c2)ccc1O	0.38 µg/mL (≈ 1.05 µM)	6.65 µg/mL (≈ 18.3 µM)	5.46 µg/mL (≈ 15 µM)	100%	82%	3.11 µg/mL (≈ 8.56 µM)	0.76 µg/mL (≈ 2.09 µM)	61%
CCCC(=O)Nc1cccc(C(=O)/C=C/c2ccc(O)c(OC)c2)c1	1.27 µg/mL (≈ 3.74 µM)	5.56 µg/mL (≈ 16.4 µM)	1.43 µg/mL (≈ 4.21 µM)	87%	57%	2.04 µg/mL (≈ 6.01 µM)	3.94 µg/mL (≈ 11.6 µM)	40%
CCOC(=O)C(=O)Nc1cccc(C(=O)/C=C/c2ccc(O)c(OC)c2)c1	13.3 µg/mL (≈ 36 µM)	> 50 µg/mL	7.03 µg/mL (≈ 19 µM)	66%	45%	> 50 µg/mL	> 50 µg/mL	–
COc1cc(/C=C/C(=O)c2cccc(NC(=O)c3ccc(Cl)c(Cl)c3)c2)ccc1O	2.97 µg/mL (≈ 6.71 µM)	29.5 µg/mL (≈ 66.6 µM)	3.88 µg/mL (≈ 8.77 µM)	45%	5%	> 50 µg/mL	25.3 µg/mL (≈ 57.2 µM)	–
COc1cc(/C=C/C(=O)c2cccc(NC(=O)c3ccc(Cl)cc3Cl)c2)ccc1O	0.4 µg/mL (≈ 0.904 µM)	> 50 µg/mL	12.8 µg/mL (≈ 29 µM)	70%	51%	27.2 µg/mL (≈ 61.5 µM)	34.4 µg/mL (≈ 77.8 µM)	29%
COc1cc(/C=C/C(=O)c2cccc(N)c2)ccc1O	2.87 µg/mL (≈ 10.7 µM)	7.71 µg/mL (≈ 28.6 µM)	11.5 µg/mL (≈ 42.6 µM)	90%	50%	6.02 µg/mL (≈ 22.4 µM)	12.3 µg/mL (≈ 45.8 µM)	20%
COc1cc(/C=C/C(=O)c2cccc(NC(=O)c3cc(Cl)cc(Cl)c3)c2)ccc1O	0.75 µg/mL (≈ 1.7 µM)	> 50 µg/mL	4.83 µg/mL (≈ 10.9 µM)	58%	51%	> 50 µg/mL	17.7 µg/mL (≈ 40 µM)	15%

— ChEMBL document CHEMBL1142785, “Synthesis of novel curcumin mimics with asymmetrical units and their anti-angiogenic activity” (Bioorg Med Chem Lett, 2005)
